NRP1-CendR mod = modulators of CendR peptide binding to NRP-1, primary screen, biochemical, fluorescence polarization, uHTS. FAM-RPARPAR peptide binding to NRP-1. inhibition, % at 25 µM. hit rate 0.85% among 360,000;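 active = inhibition or corrected inhibition above about 18%, plus a signal ratio from 0.5 to 1.5, limit read from the data, passing the limit was not always enough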
Arrestin-AP2 inh = inhibitors of beta-arrestin/AP2 binding, primary screen, biochemical, GPCR trafficking, flow cytometry | AID 504490, 2011 | inhibition, % at 10 µM | hit rate 0.31% among 340,000 | FITC-arrestin peptide / GST-AP2 beads; AP2 beta2 appendage carries R879A mutation;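 active = inhibition above a set limit, near 3 SD of compounds lacking own fluorescence, cut at about 54% in these data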
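Assay system: GST-AP2 R879A bound to glutathione beads, E. coli-expressed; Medium: PBS with 0.05% Tween 20 and 0.1% BSA; Also added: fluorescein-tagged arrestin peptide at 50 nM final; Timing: 12 min plus 1 h, RT; Measured by: flow cytometry, FL1 (488/535 nm); Evaluation: percent drop in bead-associated FITC signal.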
m5-HT2A agonist = mouse Htr2a agonists via beta-arrestin recruitment, primary screen, cell-based, luminescence; hit rate 0.66% among 360,000; CHO-K1 mHTR2A beta-arrestin complementation; percent of 30 µM serotonin response; activation, % at 7.6 µM;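 active = activation above a run cutoff, the mean activation of all tested compounds plus 3 SD, cut at about 14% in these data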
Hep lipid drop = inhibitors of hepatocyte lipid droplet formation, primary screen, imaging, high-throughput imaging, BODIPY stain; AML12 mouse hepatocytes, oleate lipid droplets; inhibition, % at 6.5 µM; hit rate 0.4% among 240,000; AID 1656, 2009;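 active = lipid droplet intensity inhibited by at least 50%, with more than 500 cells counted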
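Technique: fluorescence imaging, 20x objective, two fields per well / Assay system: AML12 hepatocytes (mouse) / Measure: % inhibition of lipid droplet signal / Doses: 6.5 µM single-point dosing / Incubation: overnight exposure / Reagent: 100 µM oleic acid challenge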
M18AAP inhibitor = PfM18AAP inhibitors, malaria aminopeptidase, primary screen, biochemical, QFRET, recombinant enzyme. H-Glu-NHMec fluorogenic cleavage. inhibition, % at 7.35 µM. hit rate 1.2% among 290,000;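 active = inhibition above the campaign mean inhibition over all tested compounds plus 3 SD, cut at about 28% in these data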
HGIII-sPLA2 inh = human group III sPLA2 inhibitors, primary screen, biochemical, QFRET, BODIPY PC-A2 liposome substrate | QFRET BODIPY PC-A2 liposome hydrolysis, fluorescence | hit rate 0.56% among 370,000 | Group 3 secretory phospholipase A2 (Homo sapiens), Q9NZ20 | inhibition, % at 12.2 µM;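 active = inhibition above mean plus 3 SD of compounds lying within the high and low control bounds, cut at about 19% in these data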
Target sequence (Q9NZ20 whole entry, looked up): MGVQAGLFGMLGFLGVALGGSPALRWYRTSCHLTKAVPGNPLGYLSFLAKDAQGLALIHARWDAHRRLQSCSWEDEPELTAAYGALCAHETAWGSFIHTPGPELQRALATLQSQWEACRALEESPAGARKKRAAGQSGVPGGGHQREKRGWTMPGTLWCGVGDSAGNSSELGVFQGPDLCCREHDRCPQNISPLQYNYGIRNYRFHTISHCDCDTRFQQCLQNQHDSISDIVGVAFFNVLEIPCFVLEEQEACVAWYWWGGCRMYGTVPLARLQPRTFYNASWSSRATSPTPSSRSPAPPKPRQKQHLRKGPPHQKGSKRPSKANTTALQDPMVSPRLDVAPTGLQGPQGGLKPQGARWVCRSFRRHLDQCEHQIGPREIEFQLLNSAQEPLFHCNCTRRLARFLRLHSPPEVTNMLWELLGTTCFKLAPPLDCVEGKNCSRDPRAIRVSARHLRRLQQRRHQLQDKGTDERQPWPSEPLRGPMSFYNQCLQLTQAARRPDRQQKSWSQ
hGIII sPLA2 conf = human group III sPLA2 inhibitors, confirmation, biochemical, QFRET, triplicate; shares compounds with HGIII-sPLA2 inh; recombinant hGIII-sPLA2, BODIPY PC-A2 QFRET fluorescence; inhibition, % at 12.2 µM; hit rate 34% among 2,000;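 active = mean inhibition across triplicates above the hit cutoff set in the earlier primary screen, cut at about 19% in these data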
BODIPY interf = 535nm fluorescence optical interference, confirmation, artefact control for HGIII-sPLA2 inhibitor project, biochemical, QFRET. shares compounds with HGIII-sPLA2 inh. BODIPY FL product fluorescence interference. inhibition, % at 12.2 µM. hit rate 8.5% among 2,000;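 active = average inhibition above the solvent-only control mean plus 3 SD, cut at about 6% in these data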
A number is an active result; 0 = inactive; - = no result shown. Most compounds without a hit are left out; they make up all but 3.3% or so of the library.

SMILES | NRP1-CendR mod | Arrestin-AP2 inh | m5-HT2A agonist | Hep lipid drop | M18AAP inhibitor | HGIII-sPLA2 inh | hGIII sPLA2 conf | BODIPY interf
CCCCNC(=O)OC1CCC12CCC(c1ccccc1)CC2 (configuration not stated) | - | - | - | - | - | 0 | - | -
CCOc1ccc(CCNC(=O)c2ccc3[nH]ccc3c2)cc1OCC | - | - | - | - | - | 0 | - | -
COc1ccc(NS(=O)(=O)c2ccc3ccccc3c2)c2ncccc12 | 0 | 0 | 0 | 0 | 0 | 28 | 0 | 0
COc1ccc(C(=O)N/N=C/c2cc3ccccc3[nH]c2=S)cc1 | 0 | 0 | 0 | 0 | 0 | 43.7 | 35.5 | 10.0
CCOC(=O)/C(C#N)=C1\SS/C(=C(/C#N)C(=O)OCC)S1 | - | - | - | 0 | 0 | - | - | -
CCCNC(=O)Nc1cccc(C(=O)OC)c1 | 0 | 0 | 0 | 0 | 0 | 20.8 | 0 | 0
CCN(CC)CCn1c(-c2ccccc2)nc(=S)c2c1CC(C)(C)OC2 | 0 | 0 | 0 | 0 | 0 | 21.2 | 0 | 0
CC[C@H](C)[C@@H](CN[C@H](C)CNC)NCCC(c1ccccc1)c1ccccc1 | 0 | 0 | 0 | 0 | 0 | 26 | 0 | 0
COC(=O)[C@]12C[C@H](CC(=O)N3CCOCC3)C(=O)N(Cc3ccc(Cl)cc3Cl)C1=C[C@H](C(C)(C)C)O[C@@H]2C | - | - | - | - | - | 0 | - | -
O=C(NC1CCCCN(Cc2ccc(Cl)cc2)C1=O)c1ccc(Cl)cc1Cl (configuration not stated) | - | - | - | - | - | 0 | - | -
COC(=O)[C@]12C[C@H](CC(=O)N3CCN(C(=O)C4CC4)CC3)C(=O)N(Cc3ccc4c(c3)OCO4)C1=C[C@H](C(C)C)O[C@@H]2C1CC1 | - | - | - | - | - | 0 | - | -
O=C(NNC(=O)c1cc2ccccc2cc1O)Nc1ccc(F)cc1F | 0 | 0 | 0 | 0 | 0 | 0 | - | -
CC1CCCC(NC(=O)CSc2ccc(F)cc2)C1C (configuration not stated) | 0 | 0 | 0 | 0 | 0 | 0 | - | -
CCOc1ccc(NC(=O)NNC(=O)c2ccc3ccccc3c2O)cc1 | 25.5 | 0 | 0 | 0 | 0 | 20.6 | 24.1 | 0
O=C1c2cccc([N+](=O)[O-])c2C(=O)N1CCO | 0 | 0 | 0 | 0 | 0 | 0 | - | -
CNS(=O)(=O)c1cccc(C(=O)NCC2(N3CCOCC3)CCCCC2)c1 | 0 | 0 | 0 | 0 | 0 | 0 | - | -
COc1ccccc1NS(=O)(=O)c1cc(NC(=O)C2CCCO2)ccc1C (configuration not stated) | 0 | 0 | 0 | - | - | 0 | - | -
CCN=c1scc(-c2ccco2)n1/N=C/c1ccc(O)cc1 | 0 | 0 | 0 | 0 | 0 | 0 | - | -
Cc1cccc(OCCN2C(=O)C(=O)c3cc(C)ccc32)c1 | 0 | 0 | 0 | 0 | 0 | 23.9 | 21.3 | 0
CCCn1c(C(C)C)n[nH]c1=S | 0 | 0 | 0 | 0 | 0 | 25.6 | 0 | 0
CC(C)N(C(=O)[C@H]1CC(CC(=O)NCc2cccc(C(F)(F)F)c2)C(=O)N2CCc3c([nH]c4ccccc34)[C@]12C)C(C)C (some centres not stated) | 0 | 0 | 0 | - | - | 0 | - | -
N#CCC[C@H]1CC[C@]2(CCCN(C(=O)c3ccccc3)C2)O1 | - | - | - | - | - | 19.4 | 0 | 0
Cc1cc(C)n2nc(C(=O)Nc3ccc4c(c3)CCC4)nc2n1 | 0 | 0 | 0 | 0 | 0 | 0 | - | -
Cc1ccc2nc(-c3ccccn3)c(Nc3ccccc3C)n2c1 | 0 | 0 | 0 | 0 | 0 | 26.5 | 23.6 | 0
CCOC(=S)SCC(=O)Nc1nc(C)c(C)s1 | 0 | 0 | 0 | 0 | 0 | 19.4 | 0 | 0
SMILES | NRP1-CendR mod | Arrestin-AP2 inh | m5-HT2A agonist | Hep lipid drop | M18AAP inhibitor | HGIII-sPLA2 inh | hGIII sPLA2 conf | BODIPY interf
CN(CC(=O)Nc1ccc(F)c(F)c1F)C(=O)C1CCCC1 | 0 | 0 | 0 | - | - | 0 | - | -
O=C(CCNC(=O)c1ccccc1Cl)Nc1cc(C(F)(F)F)ccc1Cl | 0 | 0 | 0 | 0 | 0 | 21 | 0 | 0
CCCc1nnc2n1N=C(c1ccc(OC)c(OC)c1)CS2 | 0 | 0 | 0 | 0 | 0 | 20.4 | 0 | 0
Fc1ccc(-n2c(-c3cc(C4CC4)[nH]n3)n[nH]c2=S)cc1Cl | 0 | 0 | 0 | 0 | 0 | 27.6 | 23.5 | 0
C[C@@H]1CN(c2ccc(N3CCNC[C@@H]3C)cc2C#N)CCN1Cc1ccccc1 | - | - | - | - | - | 0 | - | -
C=C1[C@@H](OC(C)=O)C=C[C@@]2(C)C=CC(=O)[C@@](C)(OC(C)=O)[C@@H]2[C@@H](OC(C)=O)[C@]2(O)[C@@H](C)C(=O)O[C@H]2[C@H]1Cl | 0 | - | 0 | - | - | 0 | - | -
CCC(C)N(C(=O)c1oc(=O)c2ccccc2c1-c1ccc(C)cc1)C(C)CC (configuration not stated) | - | - | - | - | - | 0 | - | -
O=C(CCc1nc(-c2ccccc2F)no1)NCCc1ccc(F)cc1 | - | - | - | - | - | 0 | - | -
Cc1ccc(NC(=S)NC2CCCC2)c(C)c1 | 0 | 0 | 0 | 0 | 0 | 19 | 0 | 0
CCC1CCC(N2CCN(c3ccccc3F)CC2)CC1 (configuration not stated) | 0 | 0 | 0 | 0 | 0 | 0 | - | -
COc1ccc(C(=O)c2coc(-c3ccccc3C(=O)O)c2C(=O)O)cc1 | 0 | 0 | 0 | 0 | 0 | 19.3 | 0 | 0
O=C(Nc1ccccc1N1CCCC1)c1cccc(F)c1 | 0 | 0 | 0 | 0 | 0 | 0 | - | -
CNc1nc(-c2ccccc2)nc(-c2ccccc2)c1C#N | 0 | 0 | 0 | 0 | 0 | 20 | 0 | 0

Bioassay records as filed in PubChem.
